Reference: ChEMBL document CHEMBL1136157, “Synthesis of 3a,4-dihydro-3H-[1]benzopyrano[4,3-c]isoxazoles, displaying combined 5-HT uptake inhibiting and alpha(2)-adrenoceptor antagonistic activities: a novel series of potential antidepressants” (Bioorg Med Chem Lett, 2003)

Legend:
[1] = biological target: T1, Alpha-2B adrenergic receptor (Homo sapiens, UniProt P18089); assay: In vitro binding affinity towards human alpha-2B adrenergic receptor using [3H]rauwolscine
T1 sequence (P18089 whole entry): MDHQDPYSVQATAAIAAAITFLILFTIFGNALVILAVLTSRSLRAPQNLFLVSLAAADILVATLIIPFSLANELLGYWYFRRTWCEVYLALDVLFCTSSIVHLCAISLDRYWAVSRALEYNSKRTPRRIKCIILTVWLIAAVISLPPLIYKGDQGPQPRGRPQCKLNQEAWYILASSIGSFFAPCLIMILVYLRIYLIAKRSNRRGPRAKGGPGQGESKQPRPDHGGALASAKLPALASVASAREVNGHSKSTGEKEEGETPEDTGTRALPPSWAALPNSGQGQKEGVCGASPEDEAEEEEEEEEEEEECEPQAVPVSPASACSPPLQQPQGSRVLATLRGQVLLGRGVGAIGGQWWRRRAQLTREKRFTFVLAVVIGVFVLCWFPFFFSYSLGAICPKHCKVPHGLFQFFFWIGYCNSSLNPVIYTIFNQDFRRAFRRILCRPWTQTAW

[2] = biological target: T2, Alpha-2A adrenergic receptor (Homo sapiens, UniProt P08913); assay: In vitro binding affinity towards human alpha-2A adrenergic receptor using [3H]rauwolscine
T2 sequence (P08913 whole entry): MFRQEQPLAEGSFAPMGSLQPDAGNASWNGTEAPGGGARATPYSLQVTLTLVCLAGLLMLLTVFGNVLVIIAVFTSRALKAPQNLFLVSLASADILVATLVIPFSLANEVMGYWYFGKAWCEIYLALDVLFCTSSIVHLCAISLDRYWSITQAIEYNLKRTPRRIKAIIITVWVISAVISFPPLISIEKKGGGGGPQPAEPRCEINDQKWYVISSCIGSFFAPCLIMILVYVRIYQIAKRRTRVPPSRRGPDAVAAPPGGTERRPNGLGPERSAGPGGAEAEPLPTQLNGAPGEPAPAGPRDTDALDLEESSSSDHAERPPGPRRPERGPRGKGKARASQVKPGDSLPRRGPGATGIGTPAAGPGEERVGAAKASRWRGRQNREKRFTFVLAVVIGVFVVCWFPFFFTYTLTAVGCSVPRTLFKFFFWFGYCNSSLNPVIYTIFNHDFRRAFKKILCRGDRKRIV

[3] = biological target: T3, Alpha-2C adrenergic receptor (Homo sapiens, UniProt P18825); assay: In vitro binding affinity towards human adrenergic alpha-2C adrenergic receptor using [3H]rauwolscine
T3 sequence (P18825 whole entry): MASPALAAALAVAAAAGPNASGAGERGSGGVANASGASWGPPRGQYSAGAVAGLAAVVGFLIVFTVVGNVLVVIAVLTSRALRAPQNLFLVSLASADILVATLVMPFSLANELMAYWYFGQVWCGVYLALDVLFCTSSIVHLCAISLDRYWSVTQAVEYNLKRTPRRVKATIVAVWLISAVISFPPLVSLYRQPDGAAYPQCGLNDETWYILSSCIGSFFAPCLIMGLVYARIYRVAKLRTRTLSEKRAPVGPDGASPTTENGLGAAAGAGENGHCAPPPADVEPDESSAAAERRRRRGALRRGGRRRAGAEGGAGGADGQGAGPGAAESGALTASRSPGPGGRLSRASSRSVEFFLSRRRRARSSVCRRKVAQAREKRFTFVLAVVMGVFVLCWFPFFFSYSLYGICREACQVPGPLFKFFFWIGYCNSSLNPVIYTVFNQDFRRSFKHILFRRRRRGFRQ

[4] = biological target: Sodium-dependent serotonin transporter (Rattus norvegicus) (UniProt P31652); assay: In vivo effective dose required to inhibit p-chloroamphetamine induced excitation in rats upon subcutaneous administration; format: functional, organism-based
Sodium-dependent serotonin transporter (Rattus norvegicus), sequence (P31652 whole entry): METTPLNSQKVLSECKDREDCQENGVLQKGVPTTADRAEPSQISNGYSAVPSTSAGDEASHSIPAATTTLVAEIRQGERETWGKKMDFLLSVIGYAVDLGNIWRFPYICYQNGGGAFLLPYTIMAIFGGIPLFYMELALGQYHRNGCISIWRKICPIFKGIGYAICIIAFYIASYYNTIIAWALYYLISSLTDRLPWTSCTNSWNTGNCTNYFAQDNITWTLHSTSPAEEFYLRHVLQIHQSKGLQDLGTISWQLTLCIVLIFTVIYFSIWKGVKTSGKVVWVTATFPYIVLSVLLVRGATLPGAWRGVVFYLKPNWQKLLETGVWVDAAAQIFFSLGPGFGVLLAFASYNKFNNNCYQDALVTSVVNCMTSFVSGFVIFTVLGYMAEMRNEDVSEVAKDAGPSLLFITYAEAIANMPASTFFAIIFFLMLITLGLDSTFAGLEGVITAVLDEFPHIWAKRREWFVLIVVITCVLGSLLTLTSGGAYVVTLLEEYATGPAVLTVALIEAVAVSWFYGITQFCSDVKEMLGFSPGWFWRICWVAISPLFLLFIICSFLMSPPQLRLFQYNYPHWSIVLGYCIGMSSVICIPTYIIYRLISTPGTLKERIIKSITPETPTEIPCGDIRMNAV
How it was run: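 Overnight-starved male Wistar rats (200–250 g) given test compound or solvent sc 1 h before p-chloroamphetamine (5 mg/10 mL/kg, sc). Excitation scored over a 15-min interval starting 45 min after pCA. A score <2 was the all-or-nothing criterion for inhibition (1.0% false positives, n>200). ED50 in mg/kg.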

[5] = biological target: Adrenergic receptor alpha-2 (Rattus norvegicus) (UniProt P22086+P19328+P22909); assay: In vivo effective dose required to inhibit xylazine-induced loss of righting in rats upon subcutaneous administration; format: functional, organism-based

Structure (SMILES)	Ki [1]	Ki [2]	Ki [3]	ED50 [4]	ED50 [5]
COc1cc2c(cc1OC)C1=NOC(CN3CCN(Cc4cc5ccccc5s4)CC3)C1CO2 (centres undefined)	> 1000 nM	98 nM	89 nM	2.5 mg/kg	> 10 mg/kg
COc1cc2c(cc1OC)C1=NO[C@@H](CN3CCN(C/C=C/c4ccccc4)CC3)[C@@H]1CO2 (stereo in doubt; (-)5) [listing 1 of 2 here]				2.5 mg/kg	5 mg/kg
COc1cc2c(cc1OC)C1=NO[C@@H](CN3CCN(C/C=C(\C)c4ccccc4)CC3)[C@@H]1CO2 (stereo in doubt; (-)15g) [listing 1 of 2 here]	405 nM		10 nM		
COc1cc2c(cc1OC)C1=NOC(CN3CCN(CCCc4ccccc4)CC3)C1CO2 (centres undefined)	42 nM	26 nM	1.9 nM	5 mg/kg	2.5 mg/kg
COc1cccc2c1CCC[C@H]2CN(C)CCc1ccc2ccoc2c1	11 nM		2.1 nM	10 mg/kg	> 10 mg/kg
COc1cc2c(cc1OC)C1=NO[C@@H](CN3CCN(C/C=C/c4ccccc4)CC3)[C@@H]1CO2 (stereo in doubt; (+)5) [listing 1 of 2 here]				0.51 mg/kg	2.5 mg/kg
Fc1ccc2c(c1)CC(CC1CN=CN1)C2 (centres undefined)	23 nM		19 nM	2 mg/kg	2.7 mg/kg
COc1cc2c(cc1OC)C1=NOC(CN3CCN(Cc4cccc5ccccc45)CC3)C1CO2 (centres undefined)	> 1000 nM	234 nM	89 nM	3.2 mg/kg	> 10 mg/kg
COc1cc2c(cc1OC)C1=NOC(CN3CCN(C/C=C(\C)c4ccccc4)CC3)C1CO2 (centres undefined)	31 nM		0.6 nM	0.2 mg/kg	2.5 mg/kg
C(=C\c1ccccc1)/CN1CCN(CC2ON=C3c4ccccc4OCC32)CC1 (centres undefined)	2 nM		1.7 nM	5 mg/kg	2 mg/kg
COc1cc2c(cc1OC)C1=NOC(CN3CCN(Cc4ccccc4)CC3)C1CO2 (centres undefined)	995 nM	186 nM	89 nM	8 mg/kg	> 10 mg/kg
COc1cc2c(cc1OC)C1=NOC(CN3CCN(Cc4ccc5ccccc5c4)CC3)C1CO2 (centres undefined)	49 nM		3.1 nM	0.79 mg/kg	5 mg/kg
COc1cc2c(cc1OC)C1=NOC(CN3CCN(C/C(C)=C/c4ccccc4)CC3)C1CO2 (centres undefined)	7.5 nM		0.2 nM		1 mg/kg
COc1cc2c(cc1OC)C1=NO[C@@H](CN3CCN(C/C=C/c4ccccc4)CC3)[C@@H]1CO2 (stereo in doubt; (+)5) [listing 2 of 2 here]	14 nM				
COc1cc2c(cc1OC)C1=NO[C@@H](CN3CCN(Cc4ccc5ccccc5c4)CC3)[C@@H]1CO2 (stereo in doubt; (-)15h) [listing 1 of 2 here]	95 nM		9.5 nM		
COc1cc2c(cc1OC)C1=NO[C@@H](CN3CCN(C/C(C)=C/c4ccccc4)CC3)[C@@H]1CO2 (stereo in doubt; (-)15f) [listing 1 of 2 here]	15 nM		1.4 nM		
COc1cc2c(cc1OC)C1=NO[C@@H](CN3CCN(Cc4ccc5ccccc5c4)CC3)[C@@H]1CO2 (stereo in doubt; (+)15h) [listing 1 of 2 here]	14 nM		0.8 nM		
COc1cc2c(cc1OC)C1=NO[C@@H](CN3CCN(C/C=C/c4ccccc4)CC3)[C@@H]1CO2 (stereo in doubt; (-)5) [listing 2 of 2 here]	42 nM				

Structure (SMILES)	Ki [1]	Ki [2]	Ki [3]	ED50 [4]	ED50 [5]
COc1cc2c(cc1OC)C1=NO[C@@H](CN3CCN(C/C=C(\C)c4ccccc4)CC3)[C@@H]1CO2 (stereo in doubt; (+)15g) [listing 1 of 2 here]				0.5 mg/kg	0.32 mg/kg
COc1cc2c(cc1OC)C1=NO[C@@H](CN3CCN(C/C=C\c4ccccc4)CC3)[C@@H]1CO2				10 mg/kg	
COc1ccc2c(c1)OCC1C2=NOC1CN1CCN(C/C=C/c2ccccc2)CC1 (centres undefined)	16 nM		1.9 nM	1.4 mg/kg	2 mg/kg
COc1cc2c(cc1OC)C1=NOC(CN3CCN(C/C=C/c4ccccc4)CC3)C1CO2 (centres undefined)	42 nM			0.76 mg/kg	2.5 mg/kg
COc1cc2c(cc1OC)C1=NO[C@@H](CN3CCN(C/C=C(\C)c4ccccc4)CC3)[C@@H]1CO2 (stereo in doubt; (+)15g) [listing 2 of 2 here]	14 nM		0.2 nM		
COc1cc2c(cc1OC)C1=NO[C@@H](CN3CCN(Cc4ccc5ccccc5c4)CC3)[C@@H]1CO2 (stereo in doubt; (-)15h) [listing 2 of 2 here]				1.5 mg/kg	10 mg/kg
COc1cc2c(cc1OC)C1=NO[C@@H](CN3CCN(C/C(C)=C/c4ccccc4)CC3)[C@@H]1CO2 (stereo in doubt; (+)15f) [listing 1 of 2 here]					3.1 mg/kg
COc1cc2c(cc1OC)C1=NOC(CN3CCN(CCc4ccccc4)CC3)C1CO2 (centres undefined)	> 1000 nM	234 nM	89 nM	10 mg/kg	> 10 mg/kg
COc1cc2c(cc1OC)C1=NO[C@@H](CN3CCN(C/C(C)=C/c4ccccc4)CC3)[C@@H]1CO2 (stereo in doubt; (-)15f) [listing 2 of 2 here]					> 10 mg/kg
COc1cc2c(cc1OC)C1=NO[C@@H](CN3CCN(C/C(C)=C/c4ccccc4)CC3)[C@@H]1CO2 (stereo in doubt; (+)15f) [listing 2 of 2 here]	3 nM		0.1 nM		
COc1cc2c(cc1OC)C1=NO[C@@H](CN3CCN(C/C=C(\C)c4ccccc4)CC3)[C@@H]1CO2 (stereo in doubt; (-)15g) [listing 2 of 2 here]				> 10 mg/kg	> 10 mg/kg
COc1cc2c(cc1OC)C1=NOC(CN3CCN(CC4=Cc5ccccc5C4)CC3)C1CO2 (centres undefined)	315 nM	22 nM	4.7 nM	0.32 mg/kg	10 mg/kg
COc1cc2c(cc1OC)C1=NOC(CN3CCN(CCC(=O)c4ccccc4)CC3)C1CO2 (centres undefined)		12 nM	5.3 nM		
COc1cc2c(cc1OC)C1=NOC(CN3CCN(Cc4cnc5ccccc5c4)CC3)C1CO2 (centres undefined)	> 1000 nM	34 nM	30 nM	5 mg/kg	5 mg/kg
COc1cc2c(cc1OC)C1=NOC(CN3CCN(Cc4csc5ccccc45)CC3)C1CO2 (centres undefined)	370 nM	66 nM	13 nM		
COc1cc2c(cc1OC)C1=NOC(CN3CCN(Cc4ccc5ncccc5c4)CC3)C1CO2 (centres undefined)	721 nM	117 nM	36 nM	0.63 mg/kg	5 mg/kg
COc1cc2c(cc1OC)C1=NO[C@@H](CN3CCN(Cc4ccc5ccccc5c4)CC3)[C@@H]1CO2 (stereo in doubt; (+)15h) [listing 2 of 2 here]				0.08 mg/kg	6.1 mg/kg
